Source: ChEMBL document CHEMBL1121553, “Substituted 6,7-dihydroimidazo[1,2-a]purin-9(4H)-ones” (J Med Chem, 1980)
Values after ≈ are worked out from the molar mass of the structure shown. Blank lines part the entries; values can stand above or below the compound they belong to. Active and inactive are the calls of the source. The calls are words filed in the database; no cut-off is given here.

What was measured:
Cavia porcellus [1] = organism: Cavia porcellus; assay: In vitro bronchodilator activity in isolated guinea pig tracheal spiral preparation; assay type: functional; conditions: Trachea
Method in brief: (§1)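 Guinea pig tracheal spiral held under 1.0 g tension, equilibrated 90–120 min to maximal spontaneous tonus. One drug concentration per spiral, ≥3 trials per concentration. Relaxation was expressed as % of that produced by papaverine (10 µg/mL) in the same tissue. Concentrations are bath values in µg/mL; the 50%-relaxation concentration was obtained by regression.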

Rattus norvegicus [2] = assay: Antiallergic activity by passive cutaneous anaphylaxis test in ovalbumin sensitized male Harlan-Sprague-Dawley rats at 25 mg/kg oral dose (inactive); assay type: functional, organism-based; design: dose 25 mg/kg
Method in brief: (§2)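 Donor rats got egg albumin im (1 mg/rat) plus killed B. pertussis vaccine ip (2 × 10¹⁰ organisms/rat) and were bled 10–12 days later for IgE-rich antiserum. Recipient rats (100–150 g) were sensitized intradermally with 0.1 mL of 1:2.5 and 1:10 antiserum dilutions.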

Rattus norvegicus [3] = assay: Antiallergic activity was evaluated by inhibition of allergen-induced bronchospasm in male Harlan-Wistar rats when administered intraduodenally 15 min prior to antigen challenge; assay type: functional; conditions: intraduodenal
Rattus norvegicus [4] = assay: Antiallergic activity was evaluated by passive cutaneous anaphylaxis test in egg albumin sensitized male Harlan-Sprague-Dawley rats when administered perorally; assay type: functional; conditions: po; method in brief: as §2
Rattus norvegicus [5] = assay: In vivo bronchodilator activity in methacholine (intravenous) induced bronchospasm in male Harlan-Sprague-Dawley rats when administered intraduodenally; assay type: functional
[6] = Inhibition of rat lung cGMP-Phosphodiesterase
Cavia porcellus [7] = organism: Cavia porcellus; assay: Evaluation of in vitro bronchodilator activity in isolated guinea pig tracheal spiral preparation; assay type: functional; conditions: Trachea; method in brief: as §1
Rattus norvegicus [8] = assay: Antiallergic activity by passive cutaneous anaphylaxis test in rats by intraduodenal administration; assay type: functional
Method in brief: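 Recipient male Harlan-Sprague-Dawley or Wistar rats (100–150 g) received 0.1 mL intradermal antiserum at 1:2.5 and 1:10. Donor antiserum came from rats given egg albumin 1 mg im plus killed B. pertussis 2 × 10¹⁰ ip, bled 10–12 days later. After 48 h, drug went intraduodenally under anesthesia, then iv egg albumin 25 mg/kg with Evans blue 25 mg/kg. Read-out was spot-diameter inhibition versus controls, ≥5 rats/dose; ED50 was estimated.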

Rattus norvegicus [9] = assay: Percent inhibition of PCA reaction in anesthetized rats after 11.7 mg/kg intraduodenal administration for 15 min; assay type: functional; conditions: 0.25 h
Method in brief: (§3)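 Passive cutaneous anaphylaxis in anesthetized rats. Passive sensitization used intradermal IgE antiserum (1:2.5 and 1:10), with a 48-h latent period. Intraduodenal or oral dose is expressed as free-acid equivalent of the salt given. Rats were challenged at 15 min, 3, 6 or 24 h with iv egg albumin 25 mg/kg plus Evans blue 25 mg/kg. Inhibition was calculated from mean spot diameters versus vehicle controls, 10 animals per dose.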

Rattus norvegicus [10] = assay: Percent inhibition of PCA reaction in anesthetized rats at 47.6 mg/kg oral administration for 24 hr r; assay type: functional; method in brief: as §3
Rattus norvegicus [11] = organism: Rattus norvegicus; assay: Antiallergic activity by passive cutaneous anaphylaxis test in vitro in rats; assay type: functional
Method in brief: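 Peritoneal mast cells were lavaged from male Harlan-Sprague-Dawley rats (200–300 g) with HBSS containing 0.1% albumin and 5 mM phosphate. Cells were sensitized with IgE antiserum plus heparin for 2 h at 37 °C, then challenged with egg albumin, drug added simultaneously. After 10 min, histamine was measured fluorimetrically; inhibition versus no-drug release, four trials per concentration.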

Rattus norvegicus [12] = assay: Percent inhibition of PCA reaction in anesthetized rats at 47.6 mg/kg oral administration for 3 hr; assay type: functional; method in brief: as §3
Rattus norvegicus [13] = assay: Antiallergic activity by passive cutaneous anaphylaxis test in rats by intravenous administration; assay type: functional; method in brief: as §2
Rattus norvegicus [14] = assay: Percent inhibition of PCA reaction in anesthetized rats at 47.6 mg/kg oral administration for 6 hr; assay type: functional; method in brief: as §3
Rattus norvegicus [15] = assay: Percent inhibition of PCA reaction in anesthetized rats at 47.6 mg/kg oral administration for 15 min; assay type: functional; conditions: 0.25 h; method in brief: as §3
Rattus norvegicus [16] = assay: Percent inhibition of PCA reaction in anesthetized rats at 11.7 mg/kg intraduodenal administration for 3 hr
Rattus norvegicus [17] = assay: In vivo bronchodilator activity in methacholine (intravenous) induced bronchospasm in male Harlan-Sprague-Dawley rats when administered intraduodenally; statistically significant inhibition of < 50% at thr stated dose; assay type: functional
Rattus norvegicus [18] = assay: Antiallergic activity by passive cutaneous anaphylaxis test in ovalbumin sensitized male Harlan-Sprague-Dawley rats administered perorally; assay type: functional; conditions: po; method in brief: as §2
Rattus norvegicus [19] = assay: Antiallergic activity by passive cutaneous anaphylaxis test in ovalbumin sensitized male Harlan-Sprague-Dawley rats administered orally; assay type: functional; conditions: po; method in brief: as §2

IC50 (Cavia porcellus [1]): 36.6 µg/mL (≈ 140 µM)
SMILES: Cc1nc2c(n1C)C(=O)N1CCN=C1N2CC(C)C

IC50 (Cavia porcellus [1]): 53 µg/mL (≈ 168 µM)
SMILES: O=C1c2[nH]cnc2N(CCc2ccc(Cl)cc2)C2=NCCN12
ED50 (Rattus norvegicus [2]): inactive

IC50 (Cavia porcellus [1]): 2.3 µg/mL (≈ 6.97 µM)
SMILES: CC1CN2C(=O)c3c(ncn3C)N(Cc3ccc(Cl)cc3)C2=N1 (stereo unspecified)
ED50 (Rattus norvegicus [3]): 3.4 mg/kg
ED50 (Rattus norvegicus [4]): 28.9 mg/kg
ED50 (Rattus norvegicus [5]): 1.1 mg/kg

SMILES: Cn1c(=O)c2nc[nH]c2n(C)c1=O.O [THEOPHYLLINE]
Ki [6]: 1.15 mM
IC50 (Cavia porcellus [7]): 18.5 µg/mL
ED50 (Rattus norvegicus [8]): 11.7 mg/kg
inhibition in vivo at 11.7 mg/kg (Rattus norvegicus [9]): 42.4%
inhibition in vivo at 47.6 mg/kg (Rattus norvegicus [10]): 0%
IC50 (Rattus norvegicus [11]): 2.5 mM
inhibition in vivo at 47.6 mg/kg (Rattus norvegicus [12]): 52.5%
ED50 (Rattus norvegicus [13]): > 7.9 mg/kg
inhibition in vivo at 47.6 mg/kg (Rattus norvegicus [14]): 13%
inhibition in vivo at 47.6 mg/kg (Rattus norvegicus [15]): 51.9%
inhibition in vivo at 11.7 mg/kg (Rattus norvegicus [16]): 25.1%

IC50 (Cavia porcellus [1]): 12.5 µg/mL (≈ 41.4 µM)
SMILES: O=C1c2[nH]cnc2N(Cc2cccc(Cl)c2)C2=NCCN12

IC50 (Cavia porcellus [1]): 22.5 µg/mL (≈ 84.2 µM)
SMILES: O=C1c2nc[nH]c2N(Cc2ccccc2)C2=NCCN12
ED50 (Rattus norvegicus [2]): inactive

IC50 (Cavia porcellus [1]): 19.8 µg/mL (≈ 65.8 µM)
SMILES: N=C1c2[nH]cnc2N(Cc2ccc(Cl)cc2)C2=NCCN12
ED50 (Rattus norvegicus [17]): > 30 mg/kg

IC50 (Cavia porcellus [1]): 3.7 µg/mL (≈ 11.7 µM)
SMILES: CC1CN2C(=O)c3[nH]cnc3N(Cc3ccc(Cl)cc3)C2=N1 (stereo unspecified)
ED50 (Rattus norvegicus [3]): 1.5 mg/kg
ED50 (Rattus norvegicus [4]): 10.6 mg/kg
ED50 (Rattus norvegicus [5]): 2.1 mg/kg

IC50 (Cavia porcellus [7]): 8.1 µg/mL (≈ 24.4 µM)
SMILES: CSC1=C2N=CN=C2N(Cc2ccc(Cl)cc2)C2=NCCN21
ED50 (Rattus norvegicus [5]): > 30 mg/kg

IC50 (Cavia porcellus [1]): 1.1 µg/mL (≈ 3.34 µM)
SMILES: C[C@@H]1N=C2N(Cc3ccc(Cl)cc3)c3[nH]cnc3C(=O)N2[C@H]1C
ED50 (Rattus norvegicus [3]): 2.8 mg/kg
ED50 (Rattus norvegicus [4]): 35.5 mg/kg
ED50 (Rattus norvegicus [5]): 5 mg/kg

IC50 (Cavia porcellus [1]): 13 µg/mL (≈ 39.4 µM)
SMILES: CCc1nc2c([nH]1)N(Cc1ccc(Cl)cc1)C1=NCCN1C2=O
ED50 (Rattus norvegicus [17]): > 10 mg/kg

IC50 (Cavia porcellus [1]): 7.9 µg/mL (≈ 23 µM)
SMILES: Cc1nc2c(n1C)C(=O)N1CC(C)N=C1N2Cc1ccc(Cl)cc1 (stereo unspecified)
ED50 (Rattus norvegicus [3]): 14.2 mg/kg
ED50 (Rattus norvegicus [4]): 38.7 mg/kg
ED50 (Rattus norvegicus [5]): 7.5 mg/kg

IC50 (Cavia porcellus [1]): 14 µg/mL (≈ 56.6 µM)
SMILES: CC(C)CN1C2=NC(C)CN2C(=O)c2[nH]cnc21 (stereo unspecified)
ED50 (Rattus norvegicus [18]): > 30 mg/kg

IC50 (Cavia porcellus [1]): 8.4 µg/mL (≈ 25.5 µM)
SMILES: Cc1nc2c(n1C)C(=O)N1CCN=C1N2Cc1ccc(Cl)cc1

IC50 (Cavia porcellus [1]): 11.5 µg/mL (≈ 41.8 µM)
SMILES: CC(C)CN1C2=NCCN2C(=O)c2[nH]c(C(C)C)nc21
ED50 (Rattus norvegicus [4]): 15.3 mg/kg
ED50 (Rattus norvegicus [5]): 9.5 mg/kg

IC50 (Cavia porcellus [1]): 1.7 µg/mL (≈ 4.94 µM)
SMILES: Cc1nc2c([nH]1)N(Cc1ccc(Cl)cc1)C1=NC(C)(C)CN1C2=O
ED50 (Rattus norvegicus [3]): 1.08 mg/kg
ED50 (Rattus norvegicus [4]): 44.4 mg/kg
ED50 (Rattus norvegicus [5]): 7.3 mg/kg

IC50 (Cavia porcellus [7]): 10 µg/mL (≈ 36.6 µM)
SMILES: O=C1c2nc[nH]c2N(CC2CCCCC2)C2=NCCN12
ED50 (Rattus norvegicus [2]): inactive

IC50 (Cavia porcellus [1]): > 200 µg/mL
SMILES: O=C1c2[nH]nnc2N(Cc2ccc(F)cc2)C2=NCCN12
ED50 (Rattus norvegicus [17]): > 10 mg/kg

IC50 (Cavia porcellus [1]): 4.1 µg/mL (≈ 13.7 µM)
SMILES: Oc1c2ncnc-2n(Cc2ccc(Cl)cc2)c2nccn12
ED50 (Rattus norvegicus [5]): 8.1 mg/kg

IC50 (Cavia porcellus [1]): 2.9 µg/mL (≈ 9.18 µM)
SMILES: Cn1cnc2c1C(=O)N1CCN=C1N2Cc1ccc(Cl)cc1
ED50 (Rattus norvegicus [2]): inactive
ED50 (Rattus norvegicus [5]): 8.8 mg/kg

IC50 (Cavia porcellus [1]): 14.3 µg/mL (≈ 43.4 µM)
SMILES: CC1(C)CN2C(=O)c3[nH]cnc3N(Cc3ccc(Cl)cc3)C2=N1
ED50 (Rattus norvegicus [3]): 3 mg/kg
ED50 (Rattus norvegicus [19]): 35.3 mg/kg
